# Assays:
# [1] = Rate constants for reaction of type 2 alkenes with cysteine sulfhydryl groups; assay type: physicochemical; conditions: second-order rate of reaction with L-cysteine at pH 7.4
# In short: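 L-Cysteine was incubated with molar excess of test alkene at pH 7.4 or 8.8, with remaining sulfhydryl measured over time by DTNB absorbance. Pseudo-first-order constants (k1) came from these plots, then second-order constants (k2). Thiolate-corrected constants via log(k k2) = log k2 + pKa – pH, taking sulfhydryl pKa 8.5; n = 4–6 at pH 7.4.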
# [2] = tested on: membrane ^3H-DA transport in striatal synaptosomes; assay: Inhibition of synaptosomal membrane ^3H-DA transport; assay type: biochemical, rat; conditions: for effect on synaptosomal uptake: nonconjugated analogs, striatal synaptosomes; for effect of nucleophile on in vitro neurotoxicity of HNE: nucleophile 500μM, HNE-exposed striatal synaptosomes
# In short: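 Striatal synaptosomes from adult male Sprague-Dawley rats (Percoll gradient, 15%/23% interface), 10 μg protein, were exposed 15 min at 30°C to graded concentrations of test compound or Krebs-HEPES buffer. Samples were washed, filter-trapped and superfused 3 min with 0.30μM 3H-DA. Uptake measured ± Na+ (choline substitution), by scintillation. IC50 (95% CI) by nonlinear regression; n = 4–6.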
# [3] = tested on: ^3H-DA transport in striatal synaptic vesicles; assay: Inhibition of vesicular ^3H-DA transport; assay type: biochemical, rat; conditions: nonconjugated analogs, data not shown
# In short: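 Rat striatal synaptic vesicles (P5 pellet after osmotic shock of crude synaptosomes), 3 μg protein, were exposed 15 min to graded concentrations of test compound or assay buffer. They were then incubated 3 min at 30°C with Mg2+-ATP (2mM) and 0.30μM 3H-DA. Reaction stopped with cold buffer, followed by rapid filtration and scintillation counting. Nonspecific uptake: 4°C without Mg2+-ATP. IC50 (95% CI) by nonlinear regression; n = 3–5.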
# [4] = tested on: total free sulfhydryl content in synaptosomes; assay: Loss of free sulfhydryl groups in synaptosomes; assay type: biochemical, rat; conditions: nonconjugated analogs, striatal synaptosomes
# In short: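 Rat striatal synaptosomes (200 μg protein) were incubated 15 min with graded concentrations of test compound or control buffer, then solubilized in 1% SDS. DTNB (3mM) added; after 5 min equilibration at 25°C, absorbance read at 412 nm against a no-DTNB blank. Free thiol calculated from the extinction coefficient 1.36 × 10^4/M/cm; n = 4–6.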
# [5] = ref Doorn and Petersen, 2002, 2003; cited from earlier work
compound,measurement,setting,value
"C=CC=O [Acrolein, acrolein]",Log k2 (pH = 7.4),[1],2.596
"C=CCO [Allyl alcohol, allyl alcohol]",effect on synaptosomal uptake,[2],did not affect
same,effect on vesicular uptake,[3],did not affect vesicular uptake
same,effect on synaptosomal sulfhydryl content,[4],did not affect
"CCCCCC(O)C=CC=O (stereo not drawn) [HNE, 4-Hydroxy-2-nonenal]","second-order rate constant k2 (mean ± SD), Cys toward HNE",[5],1.33 ± 0.083 M^∧(−1)s^∧(−1)
same,"second-order rate constant k2 (mean ± SD), His toward HNE",[5],2.14 ± 0.312 × 10^−3 M^∧(−1)s^∧(−1)
same,"second-order rate constant k2 (mean ± SD), Lys toward HNE",[5],1.33 ± 0.050 × 10^−3 M^∧(−1)s^∧(−1)
same,Log k2 (pH = 7.4),[1],0.938
"C=CC(C)=O [MVK, methyl vinyl ketone]",Log k2 (pH = 7.4),[1],2.048
"CC(=O)N[C@@H](CS)C(=O)O [NAC, N-acetyl-L-cysteine]",effect of nucleophile on in vitro neurotoxicity of HNE,[2],significantly reduced HNE neurotoxicity
"CC(=O)N[C@@H](CCCCN)C(=O)O [NAL, N-acetyl-L-lysine]",effect of nucleophile on in vitro neurotoxicity of HNE,[2],neither NAL nor carnosine affected the in vitro neurotoxicity of HNE
"CCC=O [Propanal, propanal]",effect on synaptosomal uptake,[2],did not affect
same,effect on vesicular uptake,[3],did not affect vesicular uptake
same,effect on synaptosomal sulfhydryl content,[4],did not affect
"NCCC(=O)N[C@@H](Cc1cnc[nH]1)C(=O)O [carnosine, β-alanyl-L-histidine]",effect of nucleophile on in vitro neurotoxicity of HNE,[2],neither NAL nor carnosine affected the in vitro neurotoxicity of HNE

# — paper PMC2638640 (Toxicological Sciences, 2008)
